Source: publication PMC4036123 (Cancer chemotherapy and pharmacology, 2014)
Read-outs that look alike come from different tables or passages of the source.

Key:
[1] = test system: proteasome trypsin-like activity; experiment: Proteasome-Glo assay in intact MM cells, trypsin-like activity; type: cell-based, human; conditions: read-out: Trypsin-like IC50, 24 hours incubation
Method in brief: (§1)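 MM.1S, MM.1R and RPMI-8226 human myeloma lines were grown in RPMI medium with 10% FBS and antibiotics. Activity was read as luminescence with the Proteasome-Glo kit, following the manufacturer's protocol.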

MM.1S cells = experiment: In vitro cell invasion assay; type: cell-based, human; conditions: MM.1S cells pretreated at IC50 value, Matrigel invasion chamber
[2] = test system: proteasome chymotrypsin-like activity; experiment: Proteasome-Glo assay in intact MM cells, chymotrypsin-like activity; type: cell-based, human; conditions: read-out: Chymotrypsin-like IC50, 24 hours incubation
Method in brief: as §1

RPMI-8226 cells = experiment: Cellular proliferation assay; type: cell-based; conditions: Homo sapiens, RPMI-8226, 48 h, read-out: IC50 (cell viability)
U266 cells = experiment: Cellular proliferation assay; type: cell-based; conditions: Homo sapiens, U-266, 48 h, read-out: IC50 (cell viability)

CC(C)C[C@H](NC(=O)[C@H](Cc1ccccc1)NC(=O)c1cnccn1)B(O)O [Bortezomib]
IC50 ([1]; MM1R cell line): > 18 nM
IC50 ([1]; MM1S cell line): > 18 nM
IC50 ([1]; RPMI822G cell line): > 18 nM
IC50 ([1]; U266 cell line): > 18 nM
inhibition of invasiveness compared to control (MM.1S cells): 37.42%
IC50 (U266 cells): 13.5 nM
